Calls of active or inactive are those of the source. The calls are words filed in the database; no cut-off is given here.
Legend:
[1] = tested on: PC-12; assay: Nitric oxide radical scavenging activity in rat PC12 cells; format: functional, cell-based
In short: (§1)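 PC12 rat pheochromocytoma cells exposed to NO, H2O2 or ·OH. Test compound given either as pre-incubation before radical exposure or as incubation after exposure. Cell survival read by MTT reduction, used as the index of radical scavenging.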

[2] = tested on: PC-12; assay: Hydrogen peroxide radical scavenging activity in rat PC12 cells; format: functional, cell-based; in short: as §1
[3] = tested on: PC-12; assay: Hydroxyl radical scavenging activity in rat PC12 cells; format: functional, cell-based; in short: as §1
[4] = tested on: Aorta; assay: Nitric oxide radical scavenging activity in rat thoracic aorta assessed as inhibition of acteylcholine-induced vasorelaxation at 100 umol; format: functional, tissue-based
[5] = tested on: Aorta; assay: Nitric oxide radical scavenging activity in rat thoracic aorta assessed as inhibition of acteylcholine-induced vasorelaxation at 10 umol; format: functional, tissue-based
[6] = tested on: Aorta; assay: Nitric oxide radical scavenging activity in rat thoracic aorta assessed as inhibition of acteylcholine-induced vasorelaxation at 1 umol; format: functional, tissue-based
[7] = tested on: PC-12; assay: Suppression of free radical-induced decrease in viability of rat PC12 cells; format: functional, cell-based; in short: as §1
[8] = tested on: Rattus norvegicus; assay: Protection against hepatic ischemia-reperfusion-induced injury assessed as effect on malondialdehyde level in Wistar rat liver at 30 mg/kg; format: functional
In short: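 Male Wistar rats given liver ischemia 30 min and reperfusion 2 h under pentobarbital anesthesia. Drug 30 mg/kg dosed 10 min before reperfusion and 1 h after it began; controls got saline. Liver frozen at -70 °C. MDA in liver mitochondria measured spectrophotometrically as thiobarbituric acid reactive substances (Buege and Aust method).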

[9] = tested on: Rattus norvegicus; assay: Protection against hepatic ischemia-reperfusion-induced injury assessed as effect on aspartate aminotransferase level in Wistar rat liver at 30 mg/kg; format: functional
In short: (§2)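 Male Wistar rats, liver ischemia 30 min then reperfusion 2 h under sodium pentobarbital anesthesia (80 mg/kg). Drug 30 mg/kg given 10 min before reperfusion and again 1 h into reperfusion; sham and I/R controls received saline. n = 8 per group (sham n = 4). Serum ALT and AST measured as liver function; blood frozen at -70 °C until analysis.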

[10] = tested on: Rattus norvegicus; assay: Protection against hepatic ischemia-reperfusion-induced injury assessed as effect on alanine aminotransferase level in Wistar rat liver at 30 mg/kg; format: functional; in short: as §2

CC1(C)N([O])C(c2ccc(OCC(=O)N[C@@H](CCCCN)C(=O)O)cc2)=[N+]([O-])C1(C)C
EC50 [1]: 85.5 µM
EC50 [2]: 26.8 µM
EC50 [3]: 92.7 µM
inhibition [4]: 85%
inhibition [5]: 60.7%
inhibition [6]: 24.8%
Activity [7]: Active

N=C(N)NCCC[C@H](N)C(=O)O [ARGININE]
Activity [8]: 3.82 nmol/mg
Activity [9]: 789 U/L
Activity [10]: 493 U/L

CC1(C)N([O])C(c2ccc(OCC(=O)N[C@@H](CCCNC(=N)N)C(=O)O)cc2)=[N+]([O-])C1(C)C
EC50 [1]: 92.8 µM
EC50 [2]: 49 µM
EC50 [3]: 98.9 µM
inhibition [4]: 98.9%
inhibition [5]: 74%
inhibition [6]: 28.7%
Activity [8]: 2.76 nmol/mg
Activity [9]: 510 U/L
Activity [10]: 173 U/L
Activity [7]: Active
